Assay results as given in ChEMBL document CHEMBL3745617 (J Med Chem, 2015).
The source made the active and inactive calls. No cut-off for these calls is given here.

How the values were obtained:
[1] = target: Tyrosine-protein kinase Blk (Homo sapiens) (UniProt P51451); experiment: Inhibition of BLK (unknown origin) expressed in BaF3 cells assessed as inhibition of cell proliferation after 72 hrs by CelltiterGlo assay; format: cell-based
[2] = target: Hepatocyte growth factor receptor (Homo sapiens) (UniProt P08581); experiment: Inhibition of MET (unknown origin) expressed in BaF3 cells assessed as inhibition of cell proliferation after 72 hrs by CelltiterGlo assay; format: cell-based
Sequence of Hepatocyte growth factor receptor (Homo sapiens) (P08581 whole entry): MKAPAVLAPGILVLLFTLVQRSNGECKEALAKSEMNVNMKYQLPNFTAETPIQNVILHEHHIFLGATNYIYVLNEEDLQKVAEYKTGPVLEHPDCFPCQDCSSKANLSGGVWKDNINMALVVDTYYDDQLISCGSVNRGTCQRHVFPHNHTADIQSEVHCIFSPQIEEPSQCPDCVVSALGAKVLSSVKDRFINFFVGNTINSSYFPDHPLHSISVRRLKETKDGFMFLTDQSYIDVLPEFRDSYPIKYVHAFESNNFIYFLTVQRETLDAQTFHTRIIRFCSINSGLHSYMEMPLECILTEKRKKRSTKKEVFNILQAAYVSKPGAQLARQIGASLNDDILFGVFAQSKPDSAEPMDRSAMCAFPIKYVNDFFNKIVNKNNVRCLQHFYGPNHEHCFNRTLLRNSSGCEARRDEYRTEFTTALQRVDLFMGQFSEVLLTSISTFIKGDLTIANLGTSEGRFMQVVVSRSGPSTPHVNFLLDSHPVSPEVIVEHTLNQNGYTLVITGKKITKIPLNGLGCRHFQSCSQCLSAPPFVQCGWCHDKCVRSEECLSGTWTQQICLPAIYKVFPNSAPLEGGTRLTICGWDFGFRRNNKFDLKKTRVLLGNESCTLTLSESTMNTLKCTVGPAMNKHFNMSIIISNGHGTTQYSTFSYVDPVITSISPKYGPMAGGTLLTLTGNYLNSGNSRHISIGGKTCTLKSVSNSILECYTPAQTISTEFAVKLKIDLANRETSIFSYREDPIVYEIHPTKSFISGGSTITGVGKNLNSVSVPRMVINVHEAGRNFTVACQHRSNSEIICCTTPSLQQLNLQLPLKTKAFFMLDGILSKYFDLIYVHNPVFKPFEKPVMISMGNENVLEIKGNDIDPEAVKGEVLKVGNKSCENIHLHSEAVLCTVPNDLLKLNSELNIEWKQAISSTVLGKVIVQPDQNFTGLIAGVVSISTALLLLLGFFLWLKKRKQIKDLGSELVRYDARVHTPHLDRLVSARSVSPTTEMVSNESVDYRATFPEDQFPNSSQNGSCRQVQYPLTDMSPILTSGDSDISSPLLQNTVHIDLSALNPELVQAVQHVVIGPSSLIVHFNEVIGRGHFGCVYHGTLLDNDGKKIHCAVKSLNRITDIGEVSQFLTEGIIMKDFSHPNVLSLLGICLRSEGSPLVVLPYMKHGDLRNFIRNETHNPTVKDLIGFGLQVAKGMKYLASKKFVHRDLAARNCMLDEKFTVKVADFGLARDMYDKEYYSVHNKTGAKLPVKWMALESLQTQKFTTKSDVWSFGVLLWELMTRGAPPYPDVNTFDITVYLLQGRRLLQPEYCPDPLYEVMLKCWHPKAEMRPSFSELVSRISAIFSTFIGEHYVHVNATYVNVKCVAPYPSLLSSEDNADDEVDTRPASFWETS

[3] = target: Tyrosine-protein kinase JAK1 (Homo sapiens) (UniProt P23458); experiment: Inhibition of JAK1 (unknown origin) expressed in BaF3 cells assessed as inhibition of cell proliferation after 72 hrs by CelltiterGlo assay; format: cell-based
[4] = target: Tyrosine-protein kinase JAK2 (Homo sapiens) (UniProt O60674); experiment: Inhibition of JAK2 (unknown origin) expressed in BaF3 cells assessed as inhibition of cell proliferation after 72 hrs by CelltiterGlo assay; format: cell-based
[5] = target: Tyrosine-protein kinase HCK (Homo sapiens) (UniProt P08631); experiment: Inhibition of HCK (unknown origin) expressed in BaF3 cells assessed as inhibition of cell proliferation after 72 hrs by CelltiterGlo assay; format: cell-based
Sequence of Tyrosine-protein kinase HCK (Homo sapiens) (P08631 2-526 limits assumed): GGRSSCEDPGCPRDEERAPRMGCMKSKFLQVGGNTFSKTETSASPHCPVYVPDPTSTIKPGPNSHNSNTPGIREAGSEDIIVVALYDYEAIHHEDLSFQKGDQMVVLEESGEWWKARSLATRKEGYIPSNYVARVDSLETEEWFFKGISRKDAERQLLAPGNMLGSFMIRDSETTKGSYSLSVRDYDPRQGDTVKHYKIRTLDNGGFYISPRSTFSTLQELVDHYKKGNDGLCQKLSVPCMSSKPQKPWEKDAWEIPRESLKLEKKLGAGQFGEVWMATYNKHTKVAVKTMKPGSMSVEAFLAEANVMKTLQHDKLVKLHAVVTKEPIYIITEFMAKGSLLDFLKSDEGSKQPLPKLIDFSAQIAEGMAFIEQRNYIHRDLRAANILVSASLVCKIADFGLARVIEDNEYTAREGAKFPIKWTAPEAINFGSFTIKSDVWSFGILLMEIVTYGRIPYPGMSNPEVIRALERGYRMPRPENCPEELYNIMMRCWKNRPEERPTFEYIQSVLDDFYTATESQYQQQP

[6] = Cmax in Sprague-Dawley rat at 1 mg/kg, iv; format: ADME, organism-based; parameters: dose 1 mg/kg, route intravenous; settings: in vivo
[7] = Apparent volume of distribution in Sprague-Dawley rat at 1 mg/kg, iv; format: ADME, organism-based; settings: in vivo, read-out: Vd(app)
[8] = Clearance in Sprague-Dawley rat at 1 mg/kg, iv; format: ADME, organism-based; settings: in vivo
[9] = Mean residence time (0 to infinity) in Sprague-Dawley rat at 1 mg/kg, iv; format: ADME, organism-based; settings: in vivo
[10] = Tmax in Sprague-Dawley rat at 10 mg/kg, po; format: ADME, organism-based; settings: in vivo
[11] = AUC(0 to t) in Sprague-Dawley rat at 10 mg/kg, po; format: ADME, organism-based; settings: in vivo
Mus musculus = experiment: Toxicity in nu/nu mouse xenografted with human MV4-11 cells assessed as body weight at 12.5 to 50 mg/kg/day administered via oral gavge; format: organism-based; settings: in vivo
Outline: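 Female nu/nu mice carried established MV4-11 xenografts. Daily oral gavage of 12.5, 25.0 or 50.0 mg/kg/d, or vehicle, began once tumors reached 200 to 400 mm3. Each group had 5 animals, and body weight was tracked over a 22-day treatment period. Data are given as mean ± SEM.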

MV4-11 [12] = experiment: Antitumor activity against human MV4-11 cells xenografted in nu/nu mouse assessed as tumor weight at 12.5 mg/kg/day administered via oral gavage measured after 22 days of treatment (reference value: 2.5 g); format: functional
MV4-11 [13] = experiment: Antitumor activity against human MV4-11 cells xenografted in nu/nu mouse assessed as tumor weight at 25 mg/kg/day administered via oral gavage measured after 22 days of treatment (reference value: 2.5 g); format: functional
MV4-11 [14] = experiment: Antitumor activity against human MV4-11 cells xenografted in nu/nu mouse assessed as tumor weight at 50 mg/kg/day administered via oral gavage measured after 22 days of treatment (reference value: 2.5 g); format: functional
[15] = system: Receptor-type tyrosine-protein kinase FLT3 (Homo sapiens), P36888 [UNDEFINED MUTATION]; experiment: Inhibition of FLT3 ITD mutant (unknown origin) expressed in BaF3 cells assessed as inhibition of cell proliferation after 72 hrs by CelltiterGlo assay; format: cell-based
[16] = Cytotoxicity against mouse BAF3 cells assessed as cell proliferation after 72 hrs by CelltiterGlo assay; format: cell-based
[17] = target: Tyrosine-protein kinase Blk (Homo sapiens) (UniProt P51451); experiment: Inhibition of BLK (unknown origin) assessed as remaining activity at 1 uM relative to control
Outline: (§1)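 KinomeScan competitive binding panel of 468 kinases. Compound tested at a single 1 µM concentration. Read-out is percent of kinase activity remaining relative to a DMSO control.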

[18] = target: Receptor tyrosine-protein kinase erbB-3 (Homo sapiens) (UniProt P21860); experiment: Inhibition of ERBB3 (unknown origin) assessed as remaining activity at 1 uM relative to control; outline: as §1
Sequence of Receptor tyrosine-protein kinase erbB-3 (Homo sapiens) (P21860 whole entry): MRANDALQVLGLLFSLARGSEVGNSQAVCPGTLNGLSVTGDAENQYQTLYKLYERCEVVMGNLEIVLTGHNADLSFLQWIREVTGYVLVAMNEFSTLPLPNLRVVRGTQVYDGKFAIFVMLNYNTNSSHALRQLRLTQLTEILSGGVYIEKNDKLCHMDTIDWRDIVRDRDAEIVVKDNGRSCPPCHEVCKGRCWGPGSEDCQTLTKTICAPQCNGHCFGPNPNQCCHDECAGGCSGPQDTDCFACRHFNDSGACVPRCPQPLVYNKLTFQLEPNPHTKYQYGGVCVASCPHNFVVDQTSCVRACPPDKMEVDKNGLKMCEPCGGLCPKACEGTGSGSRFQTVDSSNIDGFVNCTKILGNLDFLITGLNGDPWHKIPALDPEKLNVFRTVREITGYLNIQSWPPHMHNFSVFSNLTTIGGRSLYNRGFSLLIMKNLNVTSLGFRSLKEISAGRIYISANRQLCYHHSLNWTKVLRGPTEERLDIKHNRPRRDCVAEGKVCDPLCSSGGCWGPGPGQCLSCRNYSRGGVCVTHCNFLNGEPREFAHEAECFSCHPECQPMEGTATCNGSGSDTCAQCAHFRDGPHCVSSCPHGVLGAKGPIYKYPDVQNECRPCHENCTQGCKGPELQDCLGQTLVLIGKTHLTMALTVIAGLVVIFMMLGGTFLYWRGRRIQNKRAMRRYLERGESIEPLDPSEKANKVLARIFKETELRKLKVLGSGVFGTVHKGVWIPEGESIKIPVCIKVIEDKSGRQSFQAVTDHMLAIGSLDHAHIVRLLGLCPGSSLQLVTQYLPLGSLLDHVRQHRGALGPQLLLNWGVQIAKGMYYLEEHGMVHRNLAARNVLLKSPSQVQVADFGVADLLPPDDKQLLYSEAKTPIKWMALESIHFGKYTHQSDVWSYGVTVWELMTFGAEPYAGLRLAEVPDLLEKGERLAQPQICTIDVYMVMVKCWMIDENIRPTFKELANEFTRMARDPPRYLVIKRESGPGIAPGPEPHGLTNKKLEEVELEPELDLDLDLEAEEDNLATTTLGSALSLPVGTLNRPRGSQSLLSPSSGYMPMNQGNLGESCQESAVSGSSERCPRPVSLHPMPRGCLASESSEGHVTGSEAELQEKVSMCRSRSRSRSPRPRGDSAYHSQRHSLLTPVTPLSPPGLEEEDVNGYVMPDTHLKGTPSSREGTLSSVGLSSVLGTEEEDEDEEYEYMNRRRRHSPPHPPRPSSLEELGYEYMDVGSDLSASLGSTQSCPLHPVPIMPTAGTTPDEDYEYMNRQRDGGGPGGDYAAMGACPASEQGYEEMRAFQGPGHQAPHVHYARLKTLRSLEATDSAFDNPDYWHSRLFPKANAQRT

[19] = target: Dual specificity mitogen-activated protein kinase kinase 5 (Homo sapiens) (UniProt Q13163); experiment: Inhibition of MEK5 (unknown origin) assessed as remaining activity at 1 uM relative to control
Outline: (§2)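 KinomeScan competition binding panel of 468 kinases, with the compound tested at 1 µM. Each kinase's result is reported as percent activity remaining relative to a DMSO control.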

[20] = target: Platelet-derived growth factor receptor beta (Homo sapiens) (UniProt P09619); experiment: Inhibition of PDGFRB (unknown origin) assessed as remaining activity at 1 uM relative to control
Sequence of Platelet-derived growth factor receptor beta (Homo sapiens) (P09619 whole entry): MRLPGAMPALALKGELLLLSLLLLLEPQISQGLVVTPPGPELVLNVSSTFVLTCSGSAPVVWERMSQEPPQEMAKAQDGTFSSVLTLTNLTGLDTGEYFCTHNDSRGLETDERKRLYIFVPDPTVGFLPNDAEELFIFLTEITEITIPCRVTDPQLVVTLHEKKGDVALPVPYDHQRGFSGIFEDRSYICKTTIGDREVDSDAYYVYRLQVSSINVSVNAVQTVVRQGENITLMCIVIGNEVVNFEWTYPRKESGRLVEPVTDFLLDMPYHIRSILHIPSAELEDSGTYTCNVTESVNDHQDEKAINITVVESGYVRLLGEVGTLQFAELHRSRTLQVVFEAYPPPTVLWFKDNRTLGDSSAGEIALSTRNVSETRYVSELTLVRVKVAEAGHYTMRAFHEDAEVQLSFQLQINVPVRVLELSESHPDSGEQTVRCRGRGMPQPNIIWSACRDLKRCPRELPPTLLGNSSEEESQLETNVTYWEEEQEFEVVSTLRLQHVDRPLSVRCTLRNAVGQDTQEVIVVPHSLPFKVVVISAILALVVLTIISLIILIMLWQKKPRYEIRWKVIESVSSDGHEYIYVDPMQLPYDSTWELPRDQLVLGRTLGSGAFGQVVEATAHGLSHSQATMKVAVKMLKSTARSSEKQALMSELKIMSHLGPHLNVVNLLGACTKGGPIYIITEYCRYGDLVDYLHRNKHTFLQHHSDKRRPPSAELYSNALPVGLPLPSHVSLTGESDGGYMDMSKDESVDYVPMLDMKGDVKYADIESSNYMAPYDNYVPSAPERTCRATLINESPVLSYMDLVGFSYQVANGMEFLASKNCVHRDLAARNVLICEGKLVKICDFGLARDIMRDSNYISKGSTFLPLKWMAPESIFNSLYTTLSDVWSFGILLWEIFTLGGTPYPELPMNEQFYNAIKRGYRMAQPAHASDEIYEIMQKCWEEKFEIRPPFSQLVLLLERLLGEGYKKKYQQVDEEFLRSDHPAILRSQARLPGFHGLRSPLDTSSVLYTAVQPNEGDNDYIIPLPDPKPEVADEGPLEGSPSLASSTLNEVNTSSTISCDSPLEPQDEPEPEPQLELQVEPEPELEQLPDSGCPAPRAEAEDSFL

[21] = target: Proto-oncogene tyrosine-protein kinase receptor Ret (Homo sapiens) (UniProt P07949); experiment: Inhibition of RET (unknown origin) assessed as remaining activity at 1 uM relative to control; outline: as §2
[22] = target: Mast/stem cell growth factor receptor Kit (Homo sapiens, UniProt P10721); experiment: Inhibition of c-KIT (unknown origin) by ADP-Glo assay
Outline: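 Biochemical activity assay in ADP-Glo format using purified c-KIT kinase protein. It was run to confirm the binding-panel findings.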

MV4-11 [23] = experiment: Cell cycle arrest in human MV4-11 cells assessed as accumulation at G0/G1 phase at 0.03 to 1 uM after 24 hrs by flow cytometry; format: functional, cell-based
[24] = Cell cycle arrest in human MOLM13 cells assessed as accumulation at G0/G1 phase at 0.03 to 1 uM after 12 hrs by flow cytometry; format: functional, cell-based; settings: MOLM-13
MOLM-14 = experiment: Induction of apoptosis in human MOLM14 cells assessed as cleaved PARP level at 0.03 to 1 uM after 24 hrs by immunoblot analysis; format: functional, cell-based
[25] = Tmax in Sprague-Dawley rat at 1 mg/kg, iv; format: ADME, organism-based; settings: in vivo
[26] = target: Receptor-type tyrosine-protein kinase FLT3 (Homo sapiens) (UniProt P36888); settings: MV4-11, 0.03 to 3 uM
[27] = target: Receptor-type tyrosine-protein kinase FLT3 (Homo sapiens) (UniProt P36888); settings: MOLM-14, 0.03 to 3 uM
[28] = target: Receptor-type tyrosine-protein kinase FLT3 (Homo sapiens) (UniProt P36888); settings: BaF3
[29] = system: Receptor-type tyrosine-protein kinase FLT3 (Homo sapiens), P36888 [UNDEFINED MUTATION]; settings: BaF3
[30] = system: Receptor-type tyrosine-protein kinase FLT3 (Homo sapiens), P36888 [D835H]; settings: BaF3
[31] = target: Receptor-type tyrosine-protein kinase FLT3 (Homo sapiens) (UniProt P36888); settings: MOLM-13, 0.03 to 3 uM
[32] = target: Receptor-type tyrosine-protein kinase FLT3 (Homo sapiens) (UniProt P36888); settings: MOLM-14, 0.03 to 3 uM; remark: listed apart in the source
[33] = target: Receptor-type tyrosine-protein kinase FLT3 (Homo sapiens) (UniProt P36888); settings: MOLM-13, 0.03 to 3 uM; remark: listed apart in the source
[34] = target: Receptor-type tyrosine-protein kinase FLT3 (Homo sapiens) (UniProt P36888); settings: MV4-11, 0.03 to 3 uM; remark: listed apart in the source

Sequence of Tyrosine-protein kinase Blk (Homo sapiens) (P51451 2-505 limits assumed): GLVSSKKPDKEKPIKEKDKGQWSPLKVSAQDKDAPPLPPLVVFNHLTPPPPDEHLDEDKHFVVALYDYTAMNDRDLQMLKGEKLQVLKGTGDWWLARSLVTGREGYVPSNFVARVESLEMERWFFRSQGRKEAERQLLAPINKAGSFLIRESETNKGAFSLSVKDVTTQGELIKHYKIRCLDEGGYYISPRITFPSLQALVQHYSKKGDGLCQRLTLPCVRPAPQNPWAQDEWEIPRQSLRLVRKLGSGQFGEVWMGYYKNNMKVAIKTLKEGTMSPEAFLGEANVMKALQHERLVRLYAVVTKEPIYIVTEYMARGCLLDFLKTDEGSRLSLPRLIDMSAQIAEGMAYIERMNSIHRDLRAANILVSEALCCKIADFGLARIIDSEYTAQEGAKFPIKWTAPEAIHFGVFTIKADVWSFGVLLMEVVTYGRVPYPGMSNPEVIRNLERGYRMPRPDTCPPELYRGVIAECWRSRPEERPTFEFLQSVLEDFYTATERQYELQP

GI50 [1]: 940 nM
GI50 [2]: 2200 nM
GI50 [3]: 3800 nM
GI50 [4]: 300 nM
GI50 [5]: 880 nM
Cmax [6]: 1500 ng/mL
Vd [7]: 3.23 L/kg
clearance [8]: 26.9 mL/min/kg
MRT inf [9]: 1.15 h
Tmax [10]: 1.67 h
AUC(0-t) [11]: 1830 ng·h/mL
GI50 [15]: 11 nM
Activity [17]: 0.1%
Activity [18]: 0.05%
Activity [19]: 0.45%
Activity [20]: 0.35%
Activity [21]: 0.4%
IC50 [22]: 559 nM
Tmax [25]: 1.2 min
inhibition [26]: Active
inhibition [27]: Active
GI50 [28]: 16 nM
GI50 [29]: 170 nM
GI50 [30]: 4 nM
inhibition [31]: Active
inhibition [32]: Active
inhibition [33]: Active
inhibition [34]: Active
Compound: CN(C)CC(=O)N1CCC[C@@H](n2nc(-c3ccc(Oc4ccccc4)cc3)c3c(N)ncnc32)C1
Activity (Mus musculus): Non-toxic
Activity (MV4-11 [12]): 1.54 g
Activity (MV4-11 [13]): 0.94 g
Activity (MV4-11 [14]): 0.3 g
GI50 at 72 h [16]: 4900 nM
Activity (MV4-11 [23]): Active
Activity [24]: Active
Activity (MOLM-14): Active
